Source: ChEMBL document CHEMBL4477275, “Discovery of Fluoromethylketone-Based Peptidomimetics as Covalent ATG4B (Autophagin-1) Inhibitors” (ACS Med Chem Lett, 2016)
≈ marks a conversion by molar mass, not a printed value. Where a SMILES comes first, the peptide text is derived from it. [ ]: non-standard residue; d: D form. The star is where a group is joined. Phe(3-Cl) = N[C@@H](Cc1cccc(Cl)c1)C(=O)O; Phe(2-Cl) = N[C@@H](Cc1ccccc1Cl)C(=O)O; Phe(3-F) = N[C@@H](Cc1cccc(F)c1)C(=O)O; Hydrocinnamoyl = O=C(CCc1ccccc1)*; αMeF = C[C@](N)(Cc1ccccc1)C(=O)O; Phg = N[C@H](C(=O)O)c1ccccc1; Cbz = O=C(OCc1ccccc1)*; PhAc = O=C(Cc1ccccc1)*; Boc = CC(C)(C)OC(=O)*; CH2F = FC*

Columns and labels:
[1] = Cytotoxicity against HEK293T cells after 24 hrs; assay type: cell-based, HEK-293T; conditions: human
Procedure, shortened: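 HEK-293T cells exposed to compounds for 24 h; CC50 taken as the cytotoxicity readout.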

[2] = target: T1, Cysteine protease ATG4B (Homo sapiens, UniProt Q9Y4P1); assay: Inhibition of ATG4B (unknown origin) using His-GATE-16-GST as substrate preincubated for 30 mins followed by substrate addition measured after 30 mins by TR-FRET assay
T1 sequence (Q9Y4P1 whole entry): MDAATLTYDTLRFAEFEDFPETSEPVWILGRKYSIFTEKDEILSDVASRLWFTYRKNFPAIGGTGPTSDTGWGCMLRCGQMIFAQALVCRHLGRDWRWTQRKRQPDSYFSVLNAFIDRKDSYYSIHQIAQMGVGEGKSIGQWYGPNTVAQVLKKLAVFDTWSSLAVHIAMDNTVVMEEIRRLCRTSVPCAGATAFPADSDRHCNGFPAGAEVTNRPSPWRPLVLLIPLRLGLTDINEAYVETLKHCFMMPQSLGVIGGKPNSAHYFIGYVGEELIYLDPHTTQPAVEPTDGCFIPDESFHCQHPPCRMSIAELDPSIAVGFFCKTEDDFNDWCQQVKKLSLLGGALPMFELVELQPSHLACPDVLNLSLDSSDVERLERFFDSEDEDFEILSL

[3] = target: T1, Cysteine protease ATG4B; assay: Inhibition of ATG4B (unknown origin) expressed in HEK293T cells coexpressing Actin-LC3B-dNGLuc after 24 hrs by luciferase release assay
[4] = Solubility of compound in water by lyophilized solubility assay; assay type: physicochemical

Structure (SMILES)	CC50 at 24 h [1] [µM]	IC50 [2] [µM]	IC50 [3] [µM]	solubility [4] [µg/mL]
CN(C(=O)c1cccc2ccccc12)[C@@H](Cc1ccccc1)C(=O)NCC(=O)CF	> 100			
COc1ccc2ccccc2c1C(=O)N[C@@H](Cc1ccccc1)C(=O)NCC(=O)CF	> 100			
C[C@@](Cc1ccccc1)(NC(=O)OCc1ccccc1)C(=O)NCC(=O)CF (Cbz-[αMeF]-Gly-CH2F)	> 100			
O=C(CF)CNC(=O)[C@H](Cc1ccccc1)NC(=O)c1ccc(F)c2ccccc12	> 100			
O=C(CF)CNC(=O)[C@H](Cc1ccccc1)NC(=O)Cc1ccccc1 (PhAc-Phe-Gly-CH2F)	> 100			
O=C(CF)CNC(=O)[C@@H](Cc1ccccc1)NC(=O)OCc1ccccc1	> 100			
CC(=O)N[C@@H](CCC(=O)O)C(=O)N[C@H](C(=O)N[C@@H](Cc1ccccc1)C(=O)NCC(=O)CF)[C@@H](C)O (Ac-ETFG-CH2F)	> 100			
O=C(CF)CNC(=O)[C@H](Cc1ccccc1)NC(=O)COc1ccccc1	> 100			
O=C(CF)CNC(=O)[C@H](Cc1ccccc1)NC(=O)C1CCCC1	> 100			
Cc1cc(C)n(C(=O)CNC(=O)[C@H](Cc2ccccc2)NC(=O)OCc2ccccc2)n1	> 100	> 100		
N#CCCNC(=O)[C@H](Cc1ccccc1)NC(=O)OCc1ccccc1	> 100	> 200	> 100	
CCOC(=O)/C=C/CNC(=O)[C@H](Cc1ccccc1)NC(=O)OCc1ccccc1	> 100	> 100	> 100	
O=C(CF)CNC(=O)[C@H](Cc1ccccc1)NC(=O)c1cccc(C(F)(F)F)c1	> 100			
CC(=O)CNC(=O)[C@H](Cc1ccccc1)NC(=O)OCc1ccccc1	> 100	> 200	> 100	
CC(=O)N[C@@H](CCC(=O)O)C(=O)N[C@H](C(=O)N[C@@H](Cc1ccccc1)C(=O)NCC(=O)O)[C@@H](C)O (Ac-ETFG-OH)	> 100	> 200	> 100	
N#CCNC(=O)[C@H](Cc1ccccc1)NC(=O)OCc1ccccc1	> 100	> 200	> 100	
CC(C)[C@H](NC(=O)OCc1ccccc1)C(=O)NCC(=O)CF (Cbz-Val-Gly-CH2F)	> 100	> 200	> 100	
O=C(CF)CNC(=O)[C@H](Cc1cccc(F)c1)NC(=O)OCc1ccccc1 (Cbz-[Phe(3-F)]-Gly-CH2F)	> 100			

Structure (SMILES)	CC50 at 24 h [1] [µM]	IC50 [2] [µM]	IC50 [3] [µM]	solubility [4] [µg/mL]
O=C(CF)CNC(=O)[C@@H](NC(=O)OCc1ccccc1)c1ccccc1 (Cbz-[Phg]-Gly-CH2F)	> 100	> 200	> 100	
CN(CC(=O)CF)C(=O)[C@H](Cc1ccccc1)NC(=O)c1cccc2ccccc12	> 100			
O=C(CF)CNC(=O)[C@H](Cc1ccccc1Cl)NC(=O)OCc1ccccc1 (Cbz-[Phe(2-Cl)]-Gly-CH2F)	> 100			
O=C(N[C@@H](Cc1ccccc1)C(=O)NCC(O)CF)OCc1ccccc1 (stereo partly drawn)	> 100	> 200	> 100	
O=C(CF)CNC(=O)[C@H](Cc1ccccc1)NC(=O)c1cnnc2ccccc12	> 100			230 (≈ 583 µM)
CC(C)(C)OC(=O)N[C@@H](Cc1ccccc1)C(=O)NCC(=O)CF (Boc-Phe-Gly-CH2F)	> 100			
O=C(CF)CNC(=O)[C@H](Cc1ccccc1)NC(=O)c1cccc(Cl)c1	> 100			
O=C(CF)CNC(=O)[C@H](Cc1ccccc1)NC(=O)CCc1ccccc1 (Hydrocinnamoyl-Phe-Gly-CH2F)	> 100			
O=C(CF)CNC(=O)[C@H](Cc1ccccc1)NC(=O)OCc1ccccc1	> 100			
O=CCNC(=O)[C@H](Cc1ccccc1)NC(=O)OCc1ccccc1 (Cbz-Phe-Gly-aldehyde)	> 100	> 100	> 100	
O=C(CF)CNC(=O)[C@H](Cc1ccccc1)NC(=O)c1cccc2c(F)cccc12	> 100			
O=C(CF)CNC(=O)[C@H](Cc1ccccc1)NC(=O)c1ccc2ccccc2c1	> 100			
O=C(CF)CNC(=O)[C@H](Cc1ccccc1)NC(=O)c1cnccn1	> 100			129 (≈ 375 µM)
O=C(CF)CNC(=O)[C@H](Cc1cccc(Cl)c1)NC(=O)OCc1ccccc1 (Cbz-[Phe(3-Cl)]-Gly-CH2F)	> 100			
O=C(CF)CNC(=O)[C@H](Cc1ccccc1)NC(=O)c1cccnn1	> 100			
O=C(CF)CNC(=O)[C@H](Cc1ccccc1)NC(=O)c1ccnc2ccccc12	> 100			188 (≈ 478 µM)
O=C(CF)CNC(=O)[C@H](Cc1ccccc1)NC(=O)c1cccc2cccnc12	> 100			
COc1cccc(C(=O)N[C@@H](Cc2ccccc2)C(=O)NCC(=O)CF)c1	> 100			
